This passage reports inhibition and IC50 results from ChEMBL document CHEMBL2010755, “Synthesis of new sulfonamides as lipoxygenase inhibitors” (Bioorg Med Chem, 2012).

pIC50: −log10 of the molar value.

Experiment [1] is described as follows: Inhibition of lipoxygenase using linoleic acid as substrate at 0.5 mM after 10 mins preincubation. In outline:
(§1)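 Purified lipoxygenase (600 units per well) in 100 mM sodium phosphate buffer pH 8.0, with test compound. Pre-read at 234 nm, preincubated 10 min at 25 °C, then started with linoleic acid. Absorbance change at 234 nm read after 6 min. Percent inhibition tested at 0.5 mM. IC50 obtained from dilutions of compounds exceeding 50% inhibition. Triplicates, mean ± SEM.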

Experiment [2] can be described thus: Inhibition of lipoxygenase using linoleic acid as substrate after 10 mins preincubation. In outline: as §1

For the molecule `Cc1ccc(S(=O)(=O)N(C(=O)c2ccc(Cl)cc2)c2ccc(C(=O)O)cc2)cc1`, the inhibition (usually the drop in the measured response relative to a control, in per cent) in experiment [1] worked out at 98.1%. For the same molecule, the pIC50 (commonly the negative decadic logarithm of the IC50, by convention in mol/L) in experiment [2] is 3.75.

`COC(=O)c1ccc(N(C)S(=O)(=O)c2ccc(C)cc2)cc1`: in experiment [1], the inhibition stood at 88.5%. The molecule also showed a pIC50 in experiment [2] of 3.72. In experiment [1], `Cc1ccc(S(=O)(=O)N(C(=O)c2ccccc2)c2ccc(C(=O)O)cc2)cc1` showed an inhibition of 99%. Moreover, the negative logarithm of the IC50 (pIC50) in experiment [2] was 4.04. In turn, `CC(C)=CCN(c1ccc(C(=O)O)cc1)S(=O)(=O)c1ccc(C)cc1` gave an inhibition in experiment [1] of 98.7%. The pIC50 in experiment [2] is 4.80.

For the molecule `Cc1ccc(S(=O)(=O)N(C/C=C/c2ccccc2)c2ccc(C(=O)OC/C=C/c3ccccc3)cc2)cc1`, the inhibition in experiment [1] came to 26.9%. Also, the pIC50 in experiment [2] is less than 3.22.

Regarding `Cc1ccc(S(=O)(=O)Nc2ccc(C(=O)O)cc2)cc1`, in experiment [1], the inhibition came out at 99.4%. Also, the pIC50 in experiment [2] is 3.86.

`C=CCN(c1ccc(C(=O)O)cc1)S(=O)(=O)c1ccc(C)cc1` had an inhibition in experiment [1] of 96.2%. This molecule gave a pIC50 in experiment [2] of 3.66. The molecule `CCCCCN(c1ccc(C(=O)O)cc1)S(=O)(=O)c1ccc(C)cc1` displayed an inhibition in experiment [1] of 98.6%. This molecule also had a pIC50 in experiment [2] of 4.16. For `CCCCN(c1ccc(C(=O)O)cc1)S(=O)(=O)c1ccc(C)cc1`, in experiment [1], the inhibition is 99.4%. In experiment [2], this molecule had a pIC50 of 4.21. In experiment [2], `O=c1c(O)c(-c2ccc(O)c(O)c2)oc2cc(O)cc(O)c12` [QUERCETIN] showed a pIC50 of 4.43. `CCCN(c1ccc(C(=O)O)cc1)S(=O)(=O)c1ccc(C)cc1` had an inhibition in experiment [1] of 40%. For the same molecule, the pIC50 in experiment [2] was less than 3.30. On to `Cc1ccc(S(=O)(=O)N(Cc2ccccc2)c2ccc(C(=O)O)cc2)cc1`, for which the inhibition in experiment [1] was found to be 85.1%. For the same molecule, the pIC50 in experiment [2] was 4.23.

`Cc1ccc(S(=O)(=O)N(CCCl)c2ccc(C(=O)O)cc2)cc1` showed an inhibition in experiment [1] of 21.9%. Further, the pIC50 in experiment [2] was less than 3.22.

In experiment [1], `CCOC(=O)c1ccc(N(CC)S(=O)(=O)c2ccc(C)cc2)cc1` showed an inhibition of 97.6%. For the same molecule, the pIC50 in experiment [2] is 3.64. `O=c1cc(-c2ccccc2)oc2cc(O)c(O)c(O)c12` [BAICALEIN] had a pIC50 in experiment [2] of 4.65. As to `Cc1ccc(S(=O)(=O)Nc2ccc(C(=O)OCC#N)cc2)cc1`, the inhibition in experiment [1] was found to be 97%. The molecule also had a pIC50 in experiment [2] of 3.63.
